The results in this text go back to ChEMBL document CHEMBL1156838, “Utilization of the 1,2,3,5-thiatriazolidin-3-one 1,1-dioxide scaffold in the design of potential inhibitors of human neutrophil proteinase 3” (Bioorg Med Chem, 2010).

The source made the active and inactive calls. No cut-off for these calls is given here.

Assay [1] deals with T1, Neutrophil elastase (Homo sapiens) (UniProt P08246).
T1 sequence (whole entry): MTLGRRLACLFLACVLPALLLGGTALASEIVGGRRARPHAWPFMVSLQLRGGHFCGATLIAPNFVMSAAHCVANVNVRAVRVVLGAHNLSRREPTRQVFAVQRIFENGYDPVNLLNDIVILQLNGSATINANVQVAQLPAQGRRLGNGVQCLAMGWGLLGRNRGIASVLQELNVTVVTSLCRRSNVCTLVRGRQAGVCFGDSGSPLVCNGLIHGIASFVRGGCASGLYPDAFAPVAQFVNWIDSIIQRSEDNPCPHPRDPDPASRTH
Briefly: Inhibition of human neutrophil elastase. The essentials: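 Human elastase (final 70 nM; added from a stock in 0.05 mM sodium acetate/0.5 M NaCl pH 5.50) in 0.1 M HEPES/0.5 M NaCl pH 7.25 at 25 °C. Substrate was methoxysuccinyl-Ala-Ala-Pro-Val p-nitroaniline, with single inhibitor level from DMSO. […] read for 2 min against a DMSO-only hydrolysis control. % inhibition = (1 − v/vo)×100, mean of duplicate or triplicate runs.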

Assay [2] deals with T2, Myeloblastin (Homo sapiens) (UniProt P24158).
T2 sequence (whole entry): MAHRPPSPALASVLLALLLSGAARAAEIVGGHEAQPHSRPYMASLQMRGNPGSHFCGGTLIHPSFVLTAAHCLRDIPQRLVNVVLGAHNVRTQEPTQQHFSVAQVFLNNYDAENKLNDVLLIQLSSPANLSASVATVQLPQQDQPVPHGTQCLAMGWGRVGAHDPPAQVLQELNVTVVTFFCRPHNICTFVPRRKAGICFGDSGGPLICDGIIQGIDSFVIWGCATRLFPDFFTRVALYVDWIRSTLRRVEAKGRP
Briefly: Inhibition of human neutrophil proteinase 3. In short, it runs like this: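 Human proteinase 3 (final 34.5 nM; added from a stock in 0.1 M phosphate pH 6.50) in 0.1 M HEPES/0.5 M NaCl pH 7.25 at 25 °C. Thiobenzyl ester substrate Boc-Ala-Ala-NVa-SBzl, with 5,5′-dithio-bis(2-nitrobenzoic acid) from DMSO and single inhibitor level from DMSO. Absorbance followed at […] for 2 min against an uninhibited hydrolysis control. % inhibition = (1 − v/vo)×100, duplicate or triplicate mean.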

Turning to `CCN1C(=O)N(C(Cc2ccccc2)C(=O)Nc2ccccc2NC(=O)OCC(C)C)S(=O)(=O)N1CC` (stereo unspecified), the inhibition entry in assay [1] was “Active”. For the same molecule, the inhibition result in assay [2] is “inactive”.
Taken in the same sequence, the figures for `CCN1CN(Cc2cn(CC(=O)c3cccs3)nn2)S(=O)(=O)N1CC` were “inactive” and “inactive”.
Taken in the same sequence, the figures for `CCN1CN(Cc2cn(CC(=O)c3ccccc3F)nn2)S(=O)(=O)N1CC` were “inactive” and “inactive”.
Taken in the same sequence, the figures for `CCN1CN(Cc2cccc(NC(=O)c3ccccc3)c2)S(=O)(=O)N1CC` were “inactive” and “inactive”.
Take `CCN1CN(Cc2cccc(NC(=O)c3cccc(OC)c3)c2)S(=O)(=O)N1CC`: the inhibition result in assay [1] and in assay [2] was “inactive” throughout.
As to `CCN1CN(Cc2cccc(NC(=O)NCCc3ccccc3)c2)S(=O)(=O)N1CC`, the inhibition entry in assay [1] and in assay [2] was “inactive” each time.
Take `CCN1CN(Cc2cccc(NC(=O)c3cccc(Oc4ccccc4)c3)c2)S(=O)(=O)N1CC`: the inhibition result in assay [1] and in assay [2] was “inactive” throughout.
With `CCN1CN(Cc2cccc(NC(=O)CCOC)c2)S(=O)(=O)N1CC`, the inhibition result in assay [1] and in assay [2] was “inactive” in each case.
